Converted amounts (≈) assume the structure as drawn.
Experiments:
[1] = Equilibrium solubility of compound at pH 1 incubated for 24 to 48 hrs by HPLC analysis; format: physicochemical; settings: buffer, time 24-48 hrs
Summary of the method: (§1)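 For equilibrium solubility, excess solid was added to 3–4 mL of medium, in triplicate. Suspension pH was read after equilibration. Solids were removed by centrifugation at 4000 rpm at 25 °C, and the supernatant was passed through a 0.45 µm filter, discarding the first 2 mL. The filtrate was quantified by HPLC against standard curves.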

[2] = AUC in cynomolgus monkey at 2 mg/kg, po measured up to 12 hrs; format: ADME, organism-based, Macaca fascicularis; set-up: route oral, dose 2 mg/kg, time <=12; settings: in vivo
Summary of the method: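 Female cynomolgus monkeys were fasted overnight and dosed by gastric intubation with a suspension in 0.5% HPMC at 0.5 mL/kg. The dose was MW-adjusted to 2 mg/kg PIB equivalent, and food was returned at 4 h. Plasma was collected at intervals up to 12 h and assayed for PIB and prodrug to give AUC in ng·h/mL.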

[3] = AUC in CD1 mouse assessed as pibrentasvir1 level at 6 mg/kg, po measured up to 24 hrs; format: ADME, organism-based; set-up: route oral, dose 6 mg/kg, time <=24; settings: in vivo
Summary of the method: (§2)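 CD-1 mice with free access to food and water received an oral gavage of prodrug or PIB at 10 mL/kg in 0.2% HPMC. The dose was adjusted for prodrug MW to equal 6 mg/kg PIB. K2EDTA blood was drawn at 0.25, 0.5, 1, 3, 6, 9, 12 and 24 h. Plasma was spun at 3200 x g for 5 min at ~4°C and stored below -15°C. PIB and prodrug were measured; AUC in ng·h/mL, Cmax in ng/mL.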

[4] = Stability of compound at pH 7.4 assessed as prodrug remaining level at 125 ug/ml incubated for 24 hrs by HPLC analysis; format: physicochemical; settings: buffer, pH 7.4, 24 h, at 125 µg/mL
Summary of the method: (§3)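 A DMSO stock of about 1.25 mg/mL was diluted into 0.1 N HCl (pH 1) or 50 mM phosphate buffer (pH 7.4), giving final concentrations of ~125 µg/mL prodrug and 10% DMSO. The solution was filtered and held at 37 °C in the HPLC autosampler, with injections at several times over 24 h. Percent remaining was calculated from prodrug peak area relative to t0.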

[5] = Cmax in CD1 mouse assessed as pibrentasvir1 level at 6 mg/kg, po measured up to 24 hrs; format: ADME, organism-based; set-up: route oral, dose 6 mg/kg, time <=24; settings: in vivo; summary of the method: as §2
[6] = Solubility in FeSSIF at pH 5; format: physicochemical; summary of the method: as §1
[7] = Equilibrium solubility of compound at pH 7.4 incubated for 24 to 48 hrs by HPLC analysis; format: physicochemical; settings: buffer, time 24-48 hrs; summary of the method: as §1
[8] = Half life of compound at pH 7.4 at 125 ug/ml at 37 degC by HPLC analysis; format: physicochemical; settings: dose 125 µg/ml
[9] = Cmax in beagle dog assessed as pibrentasvir1 level at 40 mg, po measured up to 24 hrs; format: ADME, organism-based, Canis lupus familiaris; set-up: route oral, dose 40 mg, time <=24; settings: in vivo
Summary of the method: (§4)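 The dose equalled 40 mg PIB after adjustment for prodrug MW. Food was returned at 12 h. K2EDTA plasma was sampled at 0.25–24 h. Cmax is in ng/mL and AUC in ng·h/mL.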

[10] = AUC in beagle dog assessed as pibrentasvir1 level at 40 mg, po measured up to 24 hrs; format: ADME, organism-based, Canis lupus familiaris; set-up: route oral, dose 40 mg, time <=24; settings: in vivo; summary of the method: as §4
[11] = Stability of compound at pH 1 assessed as prodrug remaining level at 125 ug/ml incubated for 24 hrs by HPLC analysis; format: physicochemical; settings: buffer, pH 1, 24 h, at 125 µg/mL; summary of the method: as §3
[12] = AUC in CD1 mouse assessed as pibrentasvir1 level at 3 mg/kg, po measured up to 24 hrs; format: ADME, organism-based; set-up: route oral, dose 3 mg/kg, time <=24; settings: in vivo
Summary of the method: (§5)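 CD-1 mice, fed ad libitum, were dosed orally at a prodrug-MW-adjusted dose equal to 3 mg/kg PIB, as a solution or suspension. Serial K2EDTA blood samples were taken from 0.25 to 24 h. Plasma was separated by centrifugation and kept frozen. PIB and prodrug levels were reported as Cmax (ng/mL) and AUC (ng·h/mL).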

[13] = Cmax in CD1 mouse assessed as pibrentasvir1 level at 3 mg/kg, po measured up to 24 hrs; format: ADME, organism-based; set-up: route oral, dose 3 mg/kg, time <=24; settings: in vivo; summary of the method: as §5
[14] = AUC in beagle dog at 40 mg, po measured up to 24 hrs; format: ADME, organism-based, Canis lupus familiaris; set-up: route oral, dose 40 mg, time <=24; settings: in vivo; summary of the method: as §4
[15] = Cmax in CD1 mouse at 3 mg/kg, po measured up to 24 hrs; format: ADME, organism-based; set-up: route oral, dose 3 mg/kg, time <=24; settings: in vivo; summary of the method: as §5
[16] = AUC in CD1 mouse at 3 mg/kg, po measured up to 24 hrs; format: ADME, organism-based; set-up: route oral, dose 3 mg/kg, time <=24; settings: in vivo; summary of the method: as §5
[17] = Cmax in beagle dog at 40 mg, po measured up to 24 hrs; format: ADME, organism-based, Canis lupus familiaris; set-up: route oral, dose 40 mg, time <=24; settings: in vivo; summary of the method: as §4

Row | solubility thermodynamic [1] [mg/mL] | AUC at 12 h [2] [µg·h/mL] | AUC [3] [µg·h/mL] | Stabilty [4] [%] | Cmax [5] [µg/mL] | solubility [6] [mg/mL] | solubility thermodynamic [7] [mg/mL] | half-life at 125 ug/ml [8] [h] | Cmax [9] [µg/mL] | AUC [10] [µg·h/mL] | Stabilty [11] [%] | AUC [12] [µg·h/mL] | Cmax [13] [µg/mL] | AUC at 24 h [14] [µg·h/mL] | Cmax [15] [µg/mL] | AUC at 24 h [16] [µg·h/mL] | Cmax [17] [µg/mL] | SMILES
1 | 0.572 (≈ 401 µM) | 0.24 | 20.6 | 100 | 1.21 | 0.794 (≈ 556 µM) | 0.0005 (≈ 0.35 µM) | > 72 | 0.249 | 3.21 | 87 |  |  |  |  |  |  | COC(=O)N[C@H](C(=O)N1CCC[C@H]1c1nc2cc(F)c([C@H]3CC[C@H](c4cc5nc([C@@H]6CCCN6C(=O)[C@@H](NC(=O)OC)[C@@H](C)OC)n(COC(=O)CC(C)(C)c6c(C)cc(C)cc6OP(=O)(O)O)c5cc4F)N3c3cc(F)c(N4CCC(c5ccc(F)cc5)CC4)c(F)c3)cc2[nH]1)[C@@H](C)OC
2 | > 1 |  |  | 5 |  | > 1 | < 0.0001 |  | 0.379 | 3.94 | 78 | 2.34 | 0.129 | 0.568 |  |  |  | COC(=O)N[C@H](C(=O)N1CCC[C@H]1c1nc2cc(F)c([C@H]3CC[C@H](c4cc5nc([C@@H]6CCCN6C(=O)[C@@H](NC(=O)OC)[C@@H](C)OC)n(COC(=O)[C@@H](N)C(C)C)c5cc4F)N3c3cc(F)c(N4CCC(c5ccc(F)cc5)CC4)c(F)c3)cc2[nH]1)[C@@H](C)OC
3 | > 4 |  |  | 100 |  |  | > 4 |  | 0.152 | 1.47 | 100 | 0.278 | 0.017 | 0.093 | 0.0022 | 0.0126 | 0.02 | COC(=O)N[C@H](C(=O)N1CCC[C@H]1c1nc2cc(F)c([C@H]3CC[C@H](c4cc5c(cc4F)nc([C@@H]4CCCN4C(=O)[C@@H](NC(=O)OC)[C@@H](C)OC)n5COP(=O)(O)O)N3c3cc(F)c(N4CCC(c5ccc(F)cc5)CC4)c(F)c3)cc2[nH]1)[C@@H](C)OC
4 | 0.0373 (≈ 30.5 µM) | 0.16 |  | 100 |  |  | 0.0064 (≈ 5.23 µM) | > 72 | 0.055 | 0.429 | 100 | 2.66 | 0.141 |  |  |  |  | COC(=O)N[C@H](C(=O)N1CCC[C@H]1c1nc2cc(F)c([C@H]3CC[C@H](c4cc5nc([C@@H]6CCCN6C(=O)[C@@H](NC(=O)OC)[C@@H](C)OC)n(COP(=O)(O)O)c5cc4F)N3c3cc(F)c(N4CCC(c5ccc(F)cc5)CC4)c(F)c3)cc2[nH]1)[C@@H](C)OC
5 | 0.186 (≈ 135 µM) |  |  | 31 |  |  | 0.0007 (≈ 0.507 µM) | < 24 | 0.112 | 1.21 | 97 | 3.71 | 0.216 |  |  |  |  | COC(=O)N[C@H](C(=O)N1CCC[C@H]1c1nc2cc(F)c([C@H]3CC[C@H](c4cc5nc([C@@H]6CCCN6C(=O)[C@@H](NC(=O)OC)[C@@H](C)OC)n(COC(=O)[C@@H](NC(=O)COP(=O)(O)O)C(C)C)c5cc4F)N3c3cc(F)c(N4CCC(c5ccc(F)cc5)CC4)c(F)c3)cc2[nH]1)[C@@H](C)OC

Source: ChEMBL document CHEMBL4725393, “Prodrug Strategies to Improve the Solubility of the HCV NS5A Inhibitor Pibrentasvir (ABT-530)” (J Med Chem, 2020)
